Data from ChEMBL document CHEMBL4680077, “Differentiation of skeletal osteogenic progenitor cells to osteoblasts with 3,4-diarylbenzopyran based amide derivatives: Novel osteogenic agents” (Eur J Med Chem, 2016).
Calls of active or inactive are those of the source. The calls are words filed in the database; no cut-off is given here.

Tests used:
Calvarial osteoblast [1] = assay: Induction of osteoblast differentiation in mouse calvarial osteoblast assessed as increase in ALP activity using PNPP as substrate at 0.000001 to 1 uM incubated activity for 48 hrs by spectrophotometric analysis relative to control; type: functional, cell-based; conditions: dose lower 1e-06 µM, dose upper 1.0 µM
Mus musculus [2] = assay: In vivo osteogenic activity in ovariectomized BALB/c mouse assessed as increase in trabecular number administered via oral gavage for 1 month by microCT imaging analysis; type: functional, organism-based; conditions: time 1.0 months
Summary of the method: (§1)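 Ovariectomized female balb/c mice, 8 weeks old, 10 per group, received 1.0 or 10.0 mg kg-1 once daily by oral gavage (gum acacia vehicle) for 4 weeks, alongside sham and Ovx vehicle groups. Femurs were scanned by microCT. BV/TV, Tb.N and Tb.Sp were derived by the mean intercept length method. Mean ± SE.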

Mus musculus [3] = assay: In vivo osteogenic activity in ovariectomized BALB/c mouse assessed as decrease in trabecular spacing administered via oral gavage for 1 month by microCT imaging analysis; type: functional, organism-based; conditions: time 1.0 months; summary of the method: as §1
Calvarial osteoblast [4] = assay: Induction of osteoblast differentiation in mouse calvarial osteoblast assessed as increase in ERalpha expression at 10 nM incubated for 48 hrs by Western blot analysis; type: functional, cell-based
Summary of the method: (§2)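 Calvarial osteoblasts at 60–70% confluence were treated ± compound for 48 h, with 100 pM E2 as positive control. Lysates (30 µg protein) were resolved on 10% SDS-PAGE, transferred to PVDF and probed for ER-α and ER-β with HRP secondaries and ECL detection. Bands were quantified by densitometry normalized to β-actin.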

Mus musculus [5] = assay: In vivo osteogenic activity in ovariectomized BALB/c mouse assessed as increase in femur bone volume density administered via oral gavage for 1 month by microCT imaging analysis; type: functional, organism-based; conditions: time 1.0 months; summary of the method: as §1
Calvarial osteoblast [6] = assay: Induction of osteoblast differentiation in mouse calvarial osteoblast assessed as increase in ERbeta expression at 10 nM incubated for 48 hrs by Western blot analysis; type: functional, cell-based; summary of the method: as §2

In the case of `COc1ccc2c(c1)OC(C)(C)[C@H](c1ccccc1)[C@H]2c1ccc(OCCCCCC(=O)NCc2ccccn2)cc1`, the Activity (Calvarial osteoblast [1]) is reported as “Active”.

With `COc1ccc2c(c1)OC(C)(C)[C@H](c1ccccc1)[C@H]2c1ccc(OCCCCC(=O)NCc2ccccn2)cc1` the Activity (Calvarial osteoblast [1]) was “Active”.

`C[C@]12CC[C@@H]3c4ccc(O)cc4CC[C@H]3[C@@H]1CC[C@@H]2O` was tested, and the Activity (Mus musculus [2]) was “Active”, the Activity (Mus musculus [3]) was “Active” and the Activity (Calvarial osteoblast [4]) was “inactive”. The Activity (Mus musculus [5]) was “Active” and the Activity (Calvarial osteoblast [6]) was “Active”.

In the case of `CCCCN(C)C(=O)CCCOc1ccc([C@H]2c3ccc(OC)cc3OC(C)(C)[C@@H]2c2ccccc2)cc1`, the Activity (Calvarial osteoblast [1]) is reported as “Active”.

For `CCCCN(C)C(=O)CCCOc1ccc(C2=C(c3ccccc3)C(C)(C)Oc3cc(OC)ccc32)cc1`, the Activity (Calvarial osteoblast [1]) was “Active”.
